Assay results as given in ChEMBL document CHEMBL4428115, “Molecular docking studies, biological and toxicity evaluation of dihydroisoquinoline derivatives as potential anticancer agents” (Bioorg Med Chem, 2016).
The source made the active and inactive calls. No cut-off for these calls is given here.

Key:
Jurkat = experiment: Antiproliferative activity against human Jurkat cells; assay type: functional, cell-based
[1] = Acute toxicity in Balbc/cmdb mouse assessed as clinical signs at 2000 mg/kg, po administered as single dose in third stage of experiment measured immediately post dose; assay type: organism-based; conditions: in vivo
Method in brief: (§1)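 Acute toxic class method per OECD Guideline 423 / EU Method B.1 tris, run in three stages of three female Balbc/cmdb mice each. Fasted about 3 h, then given a single dose by metal stomach tube in DMSO at 0.5 mL/100 g bw. Stage doses were 300, 2000, then 2000 mg/kg bw. General and detailed clinical observations daily for 14 days; body weights recorded.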

HL60/MX2 = experiment: Antiproliferative activity against human HL60/MX2 cells after 72 hrs by MTT assay; assay type: functional, cell-based; conditions: HL60/MX2, 72 h
Method in brief: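 Leukemia cells seeded at 1 × 10^4 per well 24 h before adding compounds (0.01–1000 µg/mL from DMSO stock), exposed 72 h. MTT (5 mg/mL stock) added for 4 h, then DMF/SDS lysis mixture; absorbance at 570 nm read after 24 h. Triplicates per experiment, 3–5 repeats; IC50 calculated per experiment, reported as mean ± SD.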

[2] = Acute toxicity in New Zealand albino rabbit assessed as conjunctiva at 0.068 g applied to conjunctival sac of eye measured 1 to 72 hrs post dose; parameters: species or system Oryctolagus cuniculus; conditions: in vivo, topical_or_ocular
MCF7 = experiment: Antiproliferative activity against human MCF7 cells after 72 hrs by SRB assay; assay type: functional, cell-based; conditions: MCF7, 72 h
Method in brief: (§2)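 Adherent cells plated at 1 × 10^4 per well 24 h before treatment, then exposed 72 h to compounds diluted from 20 mg/mL DMSO stock (0.01–1000 µg/mL). Fixed in cold 50% TCA at 4°C for 1 h, stained with 0.4% sulforhodamine B, bound dye extracted with 10 mM Tris, OD at 540 nm. Triplicates, 3–5 experiments; IC50 per experiment, mean ± SD.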

[3] = Selectivity index, ratio of IC50 for mouse BALB/3T3 cells to IC50 for human LoVo cells; assay type: toxicity; conditions: BALB/3T3 cells versus LoVo cells, read-out: Ratio IC50
[4] = Selectivity index, ratio of IC50 for mouse BALB/3T3 cells to IC50 for human LoVo/DX cells; assay type: toxicity; conditions: BALB/3T3 cells versus LoVo/DX cells, read-out: Ratio IC50
[5] = Selectivity index, ratio of IC50 for mouse BALB/3T3 cells to IC50 for human A549 cells
HL-60 [6] = experiment: Decrease in cyclin E expression in human HL60 cells at 1 ug/ml after 72 hrs by Western-blot analysis; assay type: functional, cell-based
Method in brief: (§3)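 HL-60 (2 × 10^5 cells/mL) treated 72 h at 1 µg/mL with DMSO control, then lysed in RIPA buffer with protease/phosphatase inhibitors. 100 µg protein resolved on 4–20% gels and transferred to nitrocellulose. Probed with rabbit primary antibody, fluorescein-linked anti-rabbit secondary, then anti-fluorescein–alkaline phosphatase with ECF substrate; fluorescence scanned. Densitometry normalized to actin, reported as fold change versus control.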

[7] = Antiproliferative activity against human HCV29T cells; assay type: functional, cell-based
LoVo [8] = experiment: Potency index, ratio of bestatin IC50 to compound IC50 for human LoVo cells; assay type: functional
[9] = Selectivity index, ratio of IC50 for mouse BALB/3T3 cells to IC50 for human A498 cells
HL-60 [10] = experiment: Effect on Bcl-2 expression in human HL60 cells at 1 ug/ml after 72 hrs by Western-blot analysis; assay type: functional, cell-based; method in brief: as §3
[11] = Selectivity index, ratio of IC50 for mouse BALB/3T3 cells to IC50 for human HCV29T cells; assay type: toxicity; conditions: BALB/3T3 cells versus HCV29T cells, read-out: Ratio IC50
[12] = Selectivity index, ratio of IC50 for mouse BALB/3T3 cells to IC50 for human Jurkat cells; assay type: toxicity; conditions: BALB/3T3 cells versus Jurkat cells, read-out: Ratio IC50
HL-60 [13] = experiment: Induction of apoptosis in human HL60 cells assessed as increase in late apoptotic cells at 3 ug/ml after 72 hrs by APC-Annexin V/propidium iodide staining based flow cytometry relative to control; assay type: functional, cell-based
Method in brief: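 HL-60 (2 × 10^5 cells/mL, seeded 24 h before) treated 72 h at 3 µg/mL alongside a DMSO control. Cells suspended in APC-Annexin V in HEPES binding buffer pH 7.4 with 1.8 mM CaCl2, 15 min dark at rt, then PI at 0.1 mg/mL final. Flow cytometry: PI+/Annexin+ counted as late apoptotic/necrotic. Three experiments, mean ± SD, p≤0.05 versus control.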

[14] = Selectivity index, ratio of IC50 for human MCF10 cells to IC50 for human HL60 cells; assay type: toxicity; conditions: MCF10 cells versus HL60 cells, read-out: Ratio IC50
Method in brief: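 Selectivity index is the ratio of the IC50 for the normal line to the IC50 for the cancer line. Both IC50 values come from 72 h antiproliferative assays: SRB for adherent cells, MTT for HL-60.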

Raji = experiment: Antiproliferative activity against human Raji cells; assay type: functional, cell-based
[15] = Selectivity index, ratio of IC50 for mouse BALB/3T3 cells to IC50 for human DU145 cells
[16] = Antiproliferative activity against human LoVo/DX cells; assay type: functional, cell-based
[17] = Antioxidant activity assessed as ABTS free radical scavenging activity; assay type: functional
BALB/3T3 = experiment: Antiproliferative activity against mouse BALB/3T3 cells after 72 hrs by SRB assay; assay type: cell-based; conditions: BALB/3T3, 72 h; method in brief: as §2
MCF10 = experiment: Antiproliferative activity against human MCF10 cells after 72 hrs by SRB assay; assay type: cell-based; conditions: MCF10, 72 h; method in brief: as §2
[18] = Acute toxicity in Balbc/cmdb mouse assessed as clinical signs at 2000 mg/kg, po administered as single dose in second stage of experiment measured immediately post dose; assay type: organism-based; conditions: in vivo; method in brief: as §1
[19] = Acute dermal toxicity in Wistar rat assessed as pathological changes at 2000 mg/kg topically applied to shaved dorsal skin as single dose for 24 hrs measured for 14 days; assay type: organism-based; conditions: in vivo, topical_or_ocular
Method in brief: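 Wistar rats, 5 males and 5 females; single 2000 mg/kg bw dermal application to shaved dorsal skin (about 41 cm2 per male, 31 cm2 per female) for 24 h. General and detailed clinical observations daily over a 14-day observation period, then animals euthanized; treated skin examined for pathological changes.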

HL-60 [20] = experiment: Effect on cyclin A levels in human HL60 cells at 1 ug/ml after 72 hrs by Western-blot analysis; assay type: functional, cell-based; method in brief: as §3
A498 = experiment: Antiproliferative activity against human A498 cells; assay type: functional, cell-based
MV4-11 = experiment: Antiproliferative activity against human MV411 cells; assay type: functional, cell-based
[21] = Selectivity index, ratio of IC50 for mouse BALB/3T3 cells to IC50 for human CCRF-CEM cells; assay type: toxicity; conditions: BALB/3T3 cells versus CCRF-CEM cells, read-out: Ratio IC50
LoVo [22] = experiment: Antiproliferative activity against human LoVo cells; assay type: functional, cell-based
[23] = Acute toxicity in Balbc/cmdb mouse assessed as clinical signs at 300 mg/kg, po administered as single dose in first stage of experiment measured for 14 days; assay type: organism-based; conditions: in vivo, 336 h; method in brief: as §1
[24] = Antiproliferative activity against HLMEC after 72 hrs by SRB assay; parameters: species or system Homo sapiens; method in brief: as §2
CEM/C2 = experiment: Antiproliferative activity against human CEM/C2 cells; assay type: functional, cell-based

In the case of `CCOC(=O)C1(C(=O)OCC)Cc2cc(OCc3ccccc3)cc(OCc3ccccc3)c2C=N1`, the IC50 (Jurkat) is reported as 14.4 µM, the Activity [1] is reported as “Toxic” and the IC50 (HL60/MX2) is reported as 5.1 µM. The Activity [2] was “Non-Toxic”, the IC50 (MCF7) was 9.6 µM and the selectivity ratio [3] was 32.6. For the same compound, the selectivity ratio [4] was 8.8, the “Ratio IC50” value [5] was 2.7 and the Activity (HL-60 [6]) was “Active”. For the same compound, the IC50 [7] was 8.8 µM, the “Ratio IC50” value (LoVo [8]) was 212 and the “Ratio IC50” value [9] was 2.7. For the same compound, the Activity (HL-60 [10]) was “inactive”, the selectivity ratio [11] was 4.1 and the selectivity ratio [12] was 2.5. For the same compound, the Activity (HL-60 [13]) was “Active”, the selectivity ratio [14] was 4 to 8 and the IC50 (Raji) was 0.6 µM. For the same compound, the “Ratio IC50” value [15] was 4.8, the IC50 [16] was 4.1 µM and the Activity [17] was “inactive”. For the same compound, the IC50 (BALB/3T3) was 35.9 µM, the IC50 (MCF10) was 40.2 µM and the Activity [18] was “Toxic”. The Activity [19] was “Non-Toxic”, the Activity (HL-60 [20]) was “inactive” and the IC50 (A498) was 13.3 µM. It also gave an IC50 (MV4-11) of 64.4 µM, a selectivity ratio [21] of 51.3 and an IC50 (LoVo [22]) of 1.1 µM. For the same compound, the Activity [23] was “Non-Toxic”, the IC50 [24] was 6.8 µM and the IC50 (CEM/C2) was 0.4 µM.
